MLL AF4-AF9 inh – inhibitors of human MLL-AF4/AF9 interaction; P42568; AlphaScreen, biotin-AF4 peptide binding to FLAG-AF9; inhibition, % at 10 µM; actives 0.47% (n = 350,000); AID 651704;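 active = every replicate reaching a set inhibition limit, whatever the replicate mean, cut at about 25% in these data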;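 also: 0% = plate neutral control median and 100% = total signal loss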
SIRT5 block – blocks human SIRT5 desuccinylation of peptide; Q9NXA8; Purified SirT5, succinyl-peptide AMC, trypsin-coupled fluorescence; inhibition, % at 15 µM; actives 1.1% (n = 330,000); AID 652115; in the data active = inhibition above about 15%
Target sequence (Q9NXA8 whole entry, looked up): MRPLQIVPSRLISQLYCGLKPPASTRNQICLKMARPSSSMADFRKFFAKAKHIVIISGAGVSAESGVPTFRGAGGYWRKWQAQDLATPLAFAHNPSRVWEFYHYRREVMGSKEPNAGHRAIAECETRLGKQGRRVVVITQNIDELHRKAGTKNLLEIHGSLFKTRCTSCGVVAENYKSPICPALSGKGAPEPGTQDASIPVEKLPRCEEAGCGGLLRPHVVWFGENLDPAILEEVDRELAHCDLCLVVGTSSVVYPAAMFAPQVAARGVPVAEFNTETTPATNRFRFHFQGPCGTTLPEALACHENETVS
PDI turbidity – PDI (human) enzyme inhibition; P07237; PDI insulin aggregation turbidity, A650, 90 min; inhibition, % at 10 µM; actives 0.052% (n = 350,000); AID 588391;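 active = mean inhibition across replicates of 30% or more, whatever share of single replicates reach that level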
ERp5 inh – blocks human ERp5 reductase activity on insulin; actives 0.05% (n = 350,000); ERp5 insulin aggregation, absorbance 650 nm, 90 min; inhibition, % at 9.99 µM; Q15084;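 active = mean replicate inhibition above about 25%, with every replicate also reaching it, limit read from the data, passing the limit was not always enough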
FN deposit inh – fibronectin deposition inhibition | AH1F fibroblasts, Alexa488-fibronectin deposition fluorescence, overnight | inhibition, % at 12.6 µM | actives 0.086% (n = 350,000) | AID 743247;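 active = mean inhibition across replicates of 30% or more, regardless of how many single replicates reach that level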;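 also: positive control wells lacked labelled fibronectin entirely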
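Material: AH1F fibroblast monolayer depositing Alexa488-labelled fibronectin into matrix | Input: 10000 AH1F cells/well | Medium: DMEM plus 2% serum, read in PBS | Reagent: Alexa488-fibronectin, 24 nM final in well | Compound dosing: One dose per compound, pinned | Schedule: 1 h adhesion, overnight exposure | Measured by: Fluorescence at 485 nm excitation, 525 nm emission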
Active calls of the source: *; u = inconclusive; x = no result given; + = active, no number; ! = not confirmed by another sample. Rows were chosen to be rich in hits. Some 1.3% of all compounds tested hit in one or more screens of this group.

SMILES	MLL AF4-AF9 inh	SIRT5 block	PDI turbidity	ERp5 inh	FN deposit inh
CC[C@@]12C(=O)N(c3ccc(C)cc3)C(=O)N1[C@H](c1ccc(OC)cc1)[C@@H]1C(=O)N(C(C)(C)C)C(=O)[C@@H]12	-1	20*	16	0	-2
CCC(=O)Nc1ccc2c(c1)C(=O)N(C)C[C@@H](OC)[C@@H](C)CN(C(=O)c1ccccn1)[C@H](C)CO2	u	1	x	-1	2
COCCCN1C(=O)C(CC(=O)NC(c2ccccc2)c2ccccc2)CC(C(=O)N2CCOCC2)=C1C (stereo unspecified)	-1	29*	-4	7	-1
CC(C)NS(=O)(=O)c1ccc(NC(=O)C(C)OC(=O)CCC2CCCC2)cc1 (stereo unspecified)	2	0	10	2	-6
C[C@@H]1CN([C@H](C)CO)S(=O)(=O)c2ccc(/C=C/c3ccccc3)cc2O[C@H]1CN(C)Cc1ccc(C(=O)O)cc1	12	u	x	-7	x
COc1ccc(CN2CCCCCC2)cc1	-3	-1	-3	0	3
Cc1csc(NC(=O)CSc2nc3[nH]c(=O)cc(O)c3s2)n1	-9	-1	3	-11	x
C[C@@H]1CCCCO[C@H](CN(C)Cc2ccc(C(=O)Nc3ccccc3N)cc2)[C@@H](C)CN([C@H](C)CO)C(=O)c2cc(NS(=O)(=O)c3cccs3)ccc2O1	-5	x	x	-3	x
C[C@@H]1CN([C@@H](C)CO)C(=O)c2cccc(NC(=O)Nc3ccc(C(F)(F)F)cc3)c2O[C@H]1CN(C)C(=O)NC1CCCCC1	2	101*	x	1	x
Cc1ccc(S(=O)(=O)NCCSc2nnnn2-c2cc(C)ccc2C)cc1	x	x	3	x	-8
CC1(C)C(Cl)C(=O)C(C(=O)c2ccccc2)C(=O)C1Cl (stereo unspecified)	1	94*	0	13	-4
CN(C)S(=O)(=O)n1cc(/C=C(\NC(=O)c2ccccc2)C(=O)NCCCn2ccnc2)c2ccccc21	9	-3	0	-14	-9
CCCc1cc(NCCCn2ccnc2)n2nc(C)c(-c3ccccc3)c2n1	16	18*	-3	4	-4
CC[n+]1c(-c2ccccc2)csc1Nc1c(C)n(C)n(-c2ccccc2)c1=O	7	21*	0	-3	x
CCN(CC)c1ccc2nc3ccc(N)cc3[n+](-c3ccccc3)c2c1	50*	-2	4	-9	8
COC(=O)c1ccc(C)c(NC(=O)CSc2sc3c(O)cc(=O)[nH]c3c2C#N)c1	-1	19*	5	1	-1
C[C@H]1CN([C@@H](C)CO)C(=O)Cc2cc(NC(=O)Nc3cccc4ccccc34)ccc2O[C@@H]1CN(C)Cc1ccc(Cl)c(Cl)c1	-1	16*	x	-1	x
CO[C@H]1CN(C)C(=O)c2cc(NC(=O)NC3CCCCC3)ccc2OC[C@H](C)N(CCc2ccccc2)C[C@H]1C	3	2	x	-4	9
O=C(CCNS(=O)(=O)c1cccc2nsnc12)NCc1ccco1	-1	0	1	-1	0
CC[n+]1c(-c2ccc(C)cc2)csc1Nc1c(C)n(C)n(-c2ccccc2)c1=O	4	-6	-1	3	15
C[C@@H]1CN([C@H](C)CO)C(=O)c2c(c3ccccc3n2C)-c2ccccc2CO[C@H]1CN(C)Cc1ccc2c(c1)OCCN2C	42*!	0	10	0	-3
C#CCOCCOCCOCCNc1nc(N2CCN(C(=O)[C@H](CCCN=C(N)N)n3cc(C(N)[C@H](C)CC)nn3)CC2)nc(N2CCN(C(=O)[C@H](CCCN=C(N)N)n3cc(C(N)[C@@H](C)CC)nn3)CC2)n1 (stereo partly specified)	x	x	0	x	x
C(/C=C/c1ccccc1)=N/N1CCN(c2ccccc2)CC1	x	x	-7	x	-8
C[C@H](CO)N1C[C@H](C)[C@H](CN(C)C(=O)CCCN(C)C)OCc2cn(nn2)CCCC1=O	-4	17*	x	-2	2
O=C(C[C@H]1CC[C@H]2[C@@H](COC[C@H](O)CN2S(=O)(=O)c2ccccc2)O1)NCC1CCCCC1	33*	3	x	4	-2
SMILES	MLL AF4-AF9 inh	SIRT5 block	PDI turbidity	ERp5 inh	FN deposit inh
O=[N+]([O-])c1ccc2[nH]c(O)c(N=NC3CCS(=O)(=O)C3)c2c1 (stereo unspecified)	2	25*	5	4	0
Cc1ccc(S(=O)(=O)N(C)c2ccc(OC(=O)c3ccc(N4CCCC4=O)cc3)cc2)cc1	1	-8	-3	11	-2
O=C(NCc1ccc(Cl)nc1)c1ccc2sc([C@@H]3O[C@H](CO)[C@H](O)[C@H](O)[C@H]3O)nc2c1	-2	17*	3	1	1
O=C(Nc1ccc(OC(F)F)c(Cl)c1)C(c1ccccc1)c1ccccc1	-1	0	-1	2	1
COc1ccc(Nc2ccc(Nc3ccc(OC)cc3)nn2)cc1	4	-3	-22	5	-9
O=C(Nc1nccs1)[C@@H]1[C@@H](CO)[C@@H]2Cn3c(cccc3=O)[C@@H]2N1C(=O)C1CCC1	-1	5	x	4	x
Oc1cc2c(cc1C(c1ccc(Cl)c(Cl)c1)N1CCCC1)OCO2 (stereo unspecified)	27*	2	12	8	6
O=C(/C=C/c1ccccc1Cl)Nc1cccc(S(=O)(=O)NC2=NCCCCC2)c1	x	x	-2	x	-1
C=CCn1c(SCC(=O)c2ccc(O)c(O)c2)nnc1-c1ccc(C)cc1	11	44*	-1	3	-14
COc1ccc2c3c(n(C)c2c1)[C@@H](CO)N(Cc1ccc(Cl)cc1)CC31CCN(CC2CC2)CC1	37*	5	x	-1	7
CCN(CC)S(=O)(=O)c1ccc(NS(=O)(=O)c2ccc(OC)c([N+](=O)[O-])c2)cc1	-3	-3	-3	-5	1
CCOc1ccccc1NC(=O)C(OC(=O)c1ccc(NC(=O)CC#N)cc1)c1ccccc1 (stereo unspecified)	5	-15	4	6	-7
Cc1ccccc1-c1cccc([C@@H]2C[C@H]3[C@H](CON3C)CN2Cc2ccccc2)c1	5	0	3	6	+
COc1ccc2c3c(n(C)c2c1)[C@@H](CO)NCC31CCN(Cc2cc(-c3ccccc3)on2)CC1	37*	1	x	1	13
Cc1noc(C)c1C(=O)N(C)C[C@@H]1OCc2ccccc2-c2c(n(C)c3ccccc23)C(=O)N([C@@H](C)CO)C[C@H]1C	-3	1	x	10	-3
C[C@@H]1CCCCO[C@@H](CN(C)S(=O)(=O)c2ccccc2)[C@H](C)CN([C@H](C)CO)C(=O)c2cc(NS(=O)(=O)c3ccccc3)ccc2O1	-8	5	x	-7	-11
CCC1Oc2ccccc2N(CC(=O)N2CCCC2)C1=O (stereo unspecified)	0	-2	3	-6	17
CCOC(=O)c1ccc(NC(=S)N2CCSC2c2ccc(OC)cc2)cc1 (stereo unspecified)	-2	x	4	2	-16
COc1ccccc1CNC(=S)Nc1ccc2nc(N3CCN(C)CC3)cc(C)c2c1	27*	-21	8	-7	-1
C=CCc1c(C)nc(SC)nc1Nc1ccc(C)cc1	x	x	-2	-1	x
C[C@H](CO)N1C[C@H](C)[C@@H](CN(C)Cc2ccc(Cl)c(Cl)c2)Oc2ccc(NC(=O)CCCCCC(=O)Nc3ccccc3N)cc2CC1=O	3	26*	x	2	x
C[C@@H](CN1C2=NC[C@H](Cc3ccccc3)N2C[C@H]1Cc1ccc(O)cc1)NC(=O)CCC1CCCCC1	10	0	14	4	3
CCCC(=O)Nc1ccc2c(c1)OC[C@@H](C)N(Cc1ccc(-c3ccccn3)cc1)C[C@@H](C)[C@H](OC)CN(C)C2=O	3	13	x	-1	-1

Screening results as filed in PubChem.
